Results gathered from unrelated publications.
Organism: Escherichia coli
Observed: microbial growth

SMILES	technique	cell line	strain	time	notes	MIC
CCCCCC(=O)Oc1c(C)c(O)c(C(=O)/C=C/c2ccccc2)c(OC)c1C	broth dilution	–	ATCC25922	–	–	5000 µg/mL
Clc1ccccc1NCc1ccc(Oc2ccccn2)cc1	–	–	–	–	–	> 25 µg/mL
N=C(N)c1ccc(OCc2ccc(COc3ccc(C(=N)N)cc3)cc2)cc1	–	–	BW25113	20 h	–	> 200 µg/mL
O=C(O)c1cn(C2CC2)c2cc(N3CCNCC3)c(F)cc2c1=O	broth dilution	–	ATCC25922	–	–	16 µg/mL
CC(C)Oc1c(NC(=O)c2ccc(NC(=O)[C@H](CC(N)=O)NC(=O)c3ccc(NC(=O)c4ccc(C#N)cc4)cc3)cc2)ccc(C(=O)Nc2cc(C(=O)O)n(C)c2)c1O	–	–	DSM1116	–	–	0.5 µg/mL
CC(=O)Nc1ncc([N+](=O)[O-])s1	–	–	–	–	–	< 50 µM
N=C(N)c1ccc(OCCCCCOc2ccc(C(=N)N)cc2)cc1	broth dilution	–	ATCC25922	–	–	200 µg/mL
CC1=NN(CNc2ccccc2[N+](=O)[O-])C(=O)C1=NNn1c(-c2ccccc2)nc2ccccc2c1=O	broth dilution	–	–	24 h	–	50.4 µM
NCCCNC1CCCCc2c1[nH]c1ccc(Br)cc21 (stereo not drawn)	broth dilution	–	ATCC25922	–	–	16 µg/mL
CNc1cccc2cc(C(=O)NCc3ccc(C(=O)O)cc3)c(=O)[nH]c12	broth dilution	–	ATCC25922	–	–	> 64 µg/mL
Cc1ccc(C)n1-c1ccc(-c2nnc(-c3ccc(O)cc3)[nH]2)cc1	broth dilution	–	ATCC10536	18 h	–	250 µg/mL
Cc1ccc2nc(-c3c(F)cccc3Cl)[nH]c2c1	broth dilution	–	ATCC25922	–	–	128 µg/mL
O=C(Cc1cc(O)c(O)c(O)c1)NCCCCCCCC[P+](c1ccccc1)(c1ccccc1)c1ccccc1.[Br-]	broth dilution	–	ATCC25922	18 h	–	> 32 µg/mL
CCOc1ccc(-c2nc3cc(-c4nc5cc(N6CCN(C)CC6)ccc5[nH]4)ccc3[nH]2)cc1	broth dilution	–	25922	24 h	–	8 to 16 µg/mL
COc1c(C)c(OC(=O)c2ccccc2)c(C)c(O)c1C(=O)/C=C/c1ccccc1	broth dilution	–	ATCC25922	–	–	5000 µg/mL
Cc1cccc2nc(-c3ccc([N+](=O)[O-])o3)[nH]c12	broth dilution	–	ATTC25922	–	–	4 µg/mL
COc1cccc(-c2nc3ccccc3n2Cc2ccccc2)c1	broth dilution	–	ATCC25922	–	–	128 µg/mL
Cc1ccc(C)n1-c1ccc(-c2nnco2)cc1	broth dilution	–	ATCC10536	18 h	–	4 µg/mL
N=C(N)c1cccc(OCc2ccc(COc3cccc(C(=N)N)c3)cc2)c1	–	–	BW25113	–	–	> 200 µg/mL
c1ccc(NCc2ccc(Oc3ccccn3)cc2)cc1	–	–	–	–	–	> 25 µg/mL
O=C(CCCCCCCC[P+](c1ccccc1)(c1ccccc1)c1ccccc1)Nc1cc(O)c(O)c(O)c1.[Br-]	broth dilution	–	ATCC25922	18 h	–	> 32 µg/mL
Cc1ccc2nc(-c3ccccc3O)[nH]c2c1	broth dilution	–	ATCC25922	–	–	128 µg/mL
CC(C)Oc1c(NC(=O)c2ccc(NC(=O)[C@H](CC(N)=O)NC(=O)c3ccc(NC(=O)c4ccc(F)cc4)cc3)cc2)ccc(C(=O)Nc2ccc(C(=O)O)cc2)c1O	–	–	DSM1116	–	–	0.5 µg/mL
CCOc1ccc(-c2nc3ccccc3n2Cc2ccccc2)cc1	broth dilution	–	ATCC25922	–	–	64 µg/mL
CCCCCCC#Cc1cncc(-c2nnc(SCc3ccc([N+](=O)[O-])cc3)n2C)c1	–	–	–	–	–	≥ 20 µg/mL
Cc1cc(C(=O)Nc2ccc(C(=O)N[C@@H](CC(N)=O)C(=O)Nc3ccc(C(=O)Nc4ccc(C(=O)Nc5ccc(C(=O)O)cc5)c(O)c4OC(C)C)cc3)cc2)ccc1C#N	–	–	DSM1116	–	–	0.5 µg/mL
C[C@H]1COc2c(N3CCN(C)CC3)c(F)cc3c(=O)c(C(=O)O)cn1c23	agar dilution	–	ATCC25	–	–	≤ 0.03 µg/mL

SMILES	technique	cell line	strain	time	notes	MIC
Cc1ccc2nc(-c3ccc(Cl)cc3)n(Cc3ccccc3)c2c1	broth dilution	–	ATCC25922	–	–	16 µg/mL
N=C(N)c1ccc(OCCCCCCCCCCCOc2ccc(C(=N)N)cc2)cc1	–	–	BW25113	–	–	50 µg/mL
CCCCCCC/C=C/C(=O)N1C(=O)/C(=C(/C)O)C(=O)C1CCCCN (stereo not drawn)	–	K12	K12	–	–	> 200 µg/mL
N=C(N)c1ccc(OCc2cccc(COc3ccc(C(=N)N)cc3)c2)cc1	broth dilution	–	W3110	–	–	100 µg/mL
O=C(Nc1ccc2c(c1)OC(F)(F)O2)Nc1ccc(Cl)c(C(F)(F)F)c1	–	–	CFT073	–	–	> 100 µM
CO[C@@H](C(N)=O)[C@H](NC(=O)c1ccc(NC(=O)c2ccc(C#N)cc2)cc1)C(=O)Nc1ccc(C(=O)Nc2ccc(C(=O)Nc3ccc(C(=O)O)cc3)c(O)c2OC(C)C)cc1	–	–	DSM1116	–	–	< 0.03 µg/mL
O=C(CCc1ccc(O)c(O)c1)NCCCCCCCC[P+](c1ccccc1)(c1ccccc1)c1ccccc1.[Br-]	broth dilution	–	ATCC25922	18 h	–	> 32 µg/mL
CC1(C)S[C@@H]2[C@H](NC(=O)[C@H](N)c3ccccc3)C(=O)N2[C@H]1C(=O)O	broth dilution	–	ATCC25922	–	–	8 µg/mL
N=C(N)c1cccc(OCCCCCOc2cccc(C(=N)N)c2)c1	broth dilution	–	BW25113	–	–	> 200 µg/mL
Cc1c(CN(C)C(=O)/C=C/c2cnc3c(c2)CC(NC(=O)OC(C)(C)C)C(=O)N3)oc2ccccc12 (stereo not drawn)	broth dilution	–	BAA2340	–	clinical isolate	> 32 µg/mL
CC(C)(O/N=C(\C(=O)N[C@@H]1C(=O)N2C(C(=O)[O-])=C(C[n+]3ccccc3)CS[C@H]12)c1csc(N)n1)C(=O)O	broth dilution	–	ATCC25922	–	–	0.25 µg/mL
NC1CCc2c1[nH]c1ccc(Cl)c(Cl)c21 (stereo not drawn)	broth dilution	–	ATCC25922	–	–	16 µg/mL
O=C1NN=C(N=Cc2ccccc2O)C1=NNn1c(-c2ccccc2)nc2ccccc2c1=O	broth dilution	–	–	24 h	–	55.4 µM
C/C(=C\c1ccc(C#N)cc1)C(=O)Nc1ccc(C(=O)N[C@@H](CC(N)=O)C(=O)Nc2ccc(C(=O)Nc3ccc(C(=O)Nc4ccc(C(=O)O)cc4)c(O)c3OC(C)C)cc2)cc1	–	–	DSM1116	–	–	0.125 µg/mL
c1ccc2c(-c3nc4ccccc4[nH]3)c3ccccc3cc2c1	broth dilution	–	ATCC25922	–	–	64 µg/mL
CO[C@H]1/C=C/O[C@@]2(C)Oc3c(C)c(O)c4c(O)c(c(/C=N/N5CCN(C)CC5)c(O)c4c3C2=O)NC(=O)/C(C)=C\C=C\[C@H](C)[C@H](O)[C@@H](C)[C@@H](O)[C@@H](C)[C@H](OC(C)=O)[C@@H]1C	–	–	ATCC25922	–	–	4 µg/mL
O=C(O)c1cn(C2CC2)c2cc(N3CCNCC3)c(F)cc2c1=O	–	–	–	–	–	1.6 µg/mL
CCCCCCC/C=C/C(=O)N1C(=O)/C(=C(\O)C2CCNCC2)C(=O)C1CC(C)C (stereo not drawn)	–	K12	K12	–	–	25 µg/mL
N=C(N)c1ccc(OCCCCCCCCCOc2ccc(C(=N)N)cc2)cc1	–	–	BW25113	–	–	50 µg/mL
CC(C)Oc1c(NC(=O)c2ccc(NC(=O)[C@H](CC(N)=O)NC(=O)c3ccc(NC(=O)c4ccc(NC(=O)c5ccc([N+](=O)[O-])cc5)cc4)cc3)cc2)ccc(C(=O)Nc2ccc(C(=O)O)cc2)c1O	–	–	DSM1116	–	–	0.5 µg/mL
CCCCCCC/C=C/C(=O)N1CC(=O)/C(=C(\C)O)C1=O	–	K12	K12	–	–	> 200 µg/mL
COc1c(C)c(OCc2ccccc2)c(C)c(O)c1C(=O)/C=C/c1ccccc1	broth dilution	–	ATCC25922	–	–	5000 µg/mL
Cc1ccc2nc(-c3cccc([N+](=O)[O-])c3)[nH]c2c1	broth dilution	–	ATCC25922	–	–	256 µg/mL
CC(C)Oc1c(NC(=O)c2ccc(NC(=O)[C@H](CC(N)=O)NC(=O)c3ccc(NC(=O)c4ccc(C#N)nc4)cc3)cc2)ccc(C(=O)Nc2ccc(C(=O)O)cc2)c1O	–	–	DSM1116	–	–	≤ 0.03 µg/mL
N=C(N)c1ccc(OCc2ccc(-c3ccccc3)cc2COc2ccc(C(=N)N)cc2)cc1	–	–	BW25113	–	–	≥ 200 µg/mL
Cc1ccc(C)n1-c1ccc(-c2nnc(-c3c(Cl)cccc3Cl)[nH]2)cc1	broth dilution	–	ATCC10536	18 h	–	62.5 µg/mL
C/C(=C\c1ccc(C#N)cc1)C(=O)Nc1ccc(C(=O)N[C@@H](CC(N)=O)C(=O)Nc2ccc(C(=O)Nc3ccc(C(=O)Nc4ccc(C(=O)O)cc4)c(O)c3OCC(C)C)cc2)cc1	–	–	DSM1116	–	–	0.5 µg/mL
